In ChEMBL document CHEMBL3352485 (J Med Chem, 2014):

What was measured:
KiSS-1 receptor [1] = target: T1, KiSS-1 receptor (Homo sapiens, UniProt Q969F8); test: Agonist activity at human KISS1R transfected in CHO cells assessed as intracellular calcium flux after 24 hrs by functional FLIPR assay; assay type: cell-based
Outline: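 CHO cells stably expressing human KISS1R were seeded at 15 000 cells/mL, cultured 24 h, then loaded with fluo-3 for 1 h at 37 °C in HBSS/HEPES (pH 7.4) with probenecid and FBS. Cells were washed in HBSS with 2.5 mM probenecid. Peptides came from 1 mM DMSO stocks diluted in buffer containing probenecid, 0.2% BSA and 0.1% CHAPS. Fluorescence was recorded on FLIPR for 3 min; peak counts over 0–180 s gave agonist activity.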

KiSS-1 receptor [2] = target: T2, KiSS-1 receptor (Rattus norvegicus, UniProt Q924U1); test: Agonist activity at rat KISS1R transfected in CHO cells assessed as intracellular calcium flux after 24 hrs by functional FLIPR assay; assay type: cell-based
Rattus norvegicus [3] = test: Testosterone-suppressive activity in Crl:CD(SD) rat assessed as number of animal with plasma testosterone level below the limit of detection at 2 nmol/hr, sc through osmotic pumps measured after 6 days by RIA; assay type: functional
Outline: (§1)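 Peptide was dissolved in distilled water or 50% DMSO as 0.1–2 mM pump solutions and delivered by ALZET osmotic pumps implanted subcutaneously in the back of 9-week-old male Crl:CD(SD) rats (n = 5) under ether. Controls received distilled-water pumps. After 6 days, rats were decapitated and plasma was recovered with aprotinin/EDTA. Testosterone was measured by RIA, and the number of rats below the detection limit (0.04 ng/mL) was counted.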

KiSS-1 receptor [4] = target: T1, KiSS-1 receptor; test: Displacement of radioligand from human KISS1R transfected in CHO cells; assay type: cell-based
Outline: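 Binding used membrane fractions prepared from CHO cells expressing recombinant human KISS1R.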

KiSS-1 receptor [5] = target: T2, KiSS-1 receptor; test: Displacement of radioligand from rat KISS1R transfected in CHO cells; assay type: cell-based
Rattus norvegicus [6] = test: Testosterone-suppressive activity in Crl:CD(SD) rat assessed as number of animal with plasma testosterone level below the limit of detection at 0.1 nmol/hr, sc through osmotic pumps measured after 6 days by RIA; assay type: functional; outline: as §1
Rattus norvegicus [7] = test: Testosterone-suppressive activity in Crl:CD(SD) rat assessed as number of animal with plasma testosterone level below the limit of detection at 0.5 nmol/hr, sc through osmotic pumps measured after 6 days by RIA; assay type: functional; outline: as §1
[8] = Stability of the compound in aqueous solution assessed as residual ratio at pH 7 up to 1 week by HPLC analysis relative to initial level; assay type: physicochemical
Outline: (§2)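 Peptides in aqueous solution at pH 1.2 (JP1, containing 10% acetonitrile), 3, 5 or 7 were kept in the dark at 37 °C for up to 2 weeks. Peptide remaining was quantified from HPLC peak area, with detection at 230–280 nm. The residual ratio (stability index) was expressed relative to the time-0 amount, taken as 100%.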

[9] = Stability of the compound in aqueous solution assessed as residual ratio at pH 5 up to 2 weeks by HPLC analysis relative to initial level; assay type: physicochemical; outline: as §2
[10] = Stability of the compound in aqueous solution assessed as residual ratio at pH 3 up to 1 week by HPLC analysis relative to initial level; assay type: physicochemical; outline: as §2
[11] = Stability of the compound in aqueous solution (JP1) assessed as residual ratio at pH 1.2 up to 1 week by HPLC analysis relative to initial level; assay type: physicochemical; outline: as §2
[12] = Stability of the compound in aqueous solution assessed as residual ratio at pH 3 up to 2 weeks by HPLC analysis relative to initial level; assay type: physicochemical; outline: as §2
Rattus norvegicus [13] = test: Testosterone-suppressive activity in Crl:CD(SD) rat assessed as number of animal with plasma testosterone level below the limit of detection at 0.3 nmol/hr, sc through osmotic pumps measured after 6 days by RIA; assay type: functional; outline: as §1
[14] = Stability of the compound in aqueous solution assessed as residual ratio at pH 5 up to 1 week by HPLC analysis relative to initial level; assay type: physicochemical; outline: as §2
[15] = Stability of the compound in aqueous solution (JP1) assessed as residual ratio at pH 1.2 up to 2 weeks by HPLC analysis relative to initial level; assay type: physicochemical; outline: as §2
[16] = Stability of the compound in aqueous solution assessed as residual ratio at pH 7 up to 2 weeks by HPLC analysis relative to initial level; assay type: physicochemical; outline: as §2

T1 sequence (Q969F8 whole entry): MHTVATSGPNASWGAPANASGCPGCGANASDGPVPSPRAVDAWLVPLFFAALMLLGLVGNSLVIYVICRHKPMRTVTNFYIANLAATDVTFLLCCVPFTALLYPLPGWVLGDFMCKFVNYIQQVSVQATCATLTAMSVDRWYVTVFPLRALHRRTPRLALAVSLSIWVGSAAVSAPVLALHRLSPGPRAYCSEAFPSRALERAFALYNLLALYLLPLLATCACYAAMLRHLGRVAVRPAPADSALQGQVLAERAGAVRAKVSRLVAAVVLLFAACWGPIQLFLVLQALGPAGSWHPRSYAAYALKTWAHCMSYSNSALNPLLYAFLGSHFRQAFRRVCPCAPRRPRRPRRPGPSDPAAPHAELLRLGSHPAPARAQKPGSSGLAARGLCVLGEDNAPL
T2 sequence (Q924U1 whole entry): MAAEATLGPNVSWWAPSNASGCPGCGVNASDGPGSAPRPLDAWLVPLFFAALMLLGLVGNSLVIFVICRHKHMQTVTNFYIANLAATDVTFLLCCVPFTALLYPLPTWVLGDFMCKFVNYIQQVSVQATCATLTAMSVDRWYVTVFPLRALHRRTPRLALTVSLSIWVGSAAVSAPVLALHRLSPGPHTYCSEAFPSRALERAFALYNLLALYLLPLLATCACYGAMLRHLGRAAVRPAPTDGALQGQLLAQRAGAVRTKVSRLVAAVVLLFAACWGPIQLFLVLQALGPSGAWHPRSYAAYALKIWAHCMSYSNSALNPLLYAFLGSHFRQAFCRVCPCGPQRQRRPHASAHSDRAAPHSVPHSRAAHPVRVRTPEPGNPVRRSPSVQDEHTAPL

EC50 (KiSS-1 receptor [1]) [nM]	EC50 (KiSS-1 receptor [2]) [nM]	Ki (KiSS-1 receptor [4]) [nM]	SMILES	other results
4.4	110	–	CNC(=N)NCCC[C@H](NC(=O)[C@H](CC(C)C)NC(=O)NNC(=O)[C@H](Cc1ccccc1)NC(=O)[C@@H](NC(=O)[C@H](CC(N)=O)NC(=O)[C@@H](Cc1ccncc1)NC(=O)[C@H](N)Cc1ccc(O)cc1)c1ccccc1)C(=O)N[C@@H](Cc1c[nH]c2ccccc12)C(N)=O	–
1.8	12	0.052	CNC(=N)NCCC[C@H](NC(=O)[C@H](CC(C)C)NC(=O)NNC(=O)[C@H](Cc1ccccc1)NC(=O)[C@@H](NC(=O)[C@H](CC(N)=O)NC(=O)[C@@H](Cc1ccncc1)NC(=O)[C@H](N)Cc1ccc(O)cc1)C(C)C)C(=O)N[C@@H](Cc1c[nH]c2ccccc12)C(N)=O	Activity (Rattus norvegicus [7]): 0%; Activity (Rattus norvegicus [3]): 80%
0.51	2.3	0.037	CNC(=N)NCCC[C@H](NC(=O)[C@H](CC(C)C)NC(=O)NNC(=O)[C@H](Cc1ccccc1)NC(=O)[C@H](CO)NC(=O)[C@H](CC(N)=O)NC(=O)[C@@H](Cc1c[nH]c2ccccc12)NC(=O)[C@H](N)Cc1ccc(O)cc1)C(=O)N[C@@H](Cc1c[nH]c2ccccc12)C(N)=O	Activity (Rattus norvegicus [7]): 80%; remaining at 168 h [8]: 56.5%; Activity (Rattus norvegicus [6]): 0 rats (n = 5); remaining at 336 h [9]: 90.8%; remaining at 168 h [10]: 98.2%; remaining at 168 h [11]: 60.8%; remaining at 336 h [12]: 97.1%; Activity (Rattus norvegicus [13]): 40%; remaining at 168 h [14]: 96%; remaining at 336 h [15]: 33.4%; remaining at 336 h [16]: 28%; Ki (KiSS-1 receptor [5]): 0.077 nM
0.96	–	0.035	CC(C)C[C@H](NC(=O)CNC(=O)[C@H](Cc1ccccc1)NC(=O)[C@H](CO)NC(=O)[C@H](CC(N)=O)NC(=O)[C@H](Cc1c[nH]c2ccccc12)NC(=O)[C@H](CC(N)=O)NC(=O)[C@@H](N)Cc1ccc(O)cc1)C(=O)N[C@@H](CCCNC(=N)N)C(=O)N[C@@H](Cc1ccccc1)C(N)=O [KISSPEPTIN-10]	–
0.87	6	0.074	CNC(=N)NCCC[C@H](NC(=O)[C@H](CC(C)C)NC(=O)NNC(=O)[C@H](Cc1ccccc1)NC(=O)[C@H](CO)NC(=O)[C@H](CC(N)=O)NC(=O)[C@@H](Cc1ccncc1)NC(=O)[C@H](N)Cc1ccc(O)cc1)C(=O)N[C@@H](Cc1c[nH]c2ccccc12)C(N)=O	Activity (Rattus norvegicus [7]): 60%; Activity (Rattus norvegicus [6]): 0 rats (n = 5); Activity (Rattus norvegicus [3]): 80%; Activity (Rattus norvegicus [13]): 40%; Ki (KiSS-1 receptor [5]): 0.13 nM
1.6	5.7	0.086	CNC(=N)NCCC[C@H](NC(=O)[C@H](CC(C)C)NC(=O)NNC(=O)[C@H](Cc1ccccc1)NC(=O)[C@@H](NC(=O)[C@H](CC(N)=O)NC(=O)[C@@H](Cc1ccncc1)NC(=O)[C@H](N)Cc1ccc(O)cc1)[C@@H](C)O)C(=O)N[C@@H](Cc1c[nH]c2ccccc12)C(N)=O	–

The remaining lines, values behind:

SMILES	EC50 (KiSS-1 receptor [1]) [nM]	EC50 (KiSS-1 receptor [2]) [nM]	Ki (KiSS-1 receptor [4]) [nM]	other results
CC[C@H](NC(=O)[C@@H](Cc1c[nH]c2ccccc12)NC(=O)[C@H](N)Cc1ccc(O)cc1)C(=O)N[C@@H](CO)C(=O)N[C@@H](Cc1ccccc1)C(=O)NNC(=O)N[C@@H](CC(C)C)C(=O)N[C@@H](CCCNC(=N)NC)C(=O)N[C@@H](Cc1c[nH]c2ccccc12)C(N)=O	0.64	2.8	0.12	Activity (Rattus norvegicus [3]): 0%; Ki (KiSS-1 receptor [5]): 0.83 nM
CNC(=N)NCCC[C@H](NC(=O)[C@H](CC(C)C)NC(=O)NNC(=O)[C@H](Cc1ccccc1)NC(=O)[C@H](Cc1c[nH]c2ccccc12)NC(=O)[C@H](CC(N)=O)NC(=O)[C@@H](Cc1ccncc1)NC(=O)[C@H](N)Cc1ccc(O)cc1)C(=O)N[C@@H](Cc1c[nH]c2ccccc12)C(N)=O	0.59	7.4	–	–
CNC(=N)NCCC[C@H](NC(=O)[C@H](CC(C)C)NC(=O)NNC(=O)[C@H](Cc1ccccc1)NC(=O)[C@@H](NC(=O)[C@H](CC(N)=O)NC(=O)[C@@H](Cc1c[nH]c2ccccc12)NC(=O)[C@@H](Cc1ccc(O)cc1)NC(=O)C1CC1)[C@@H](C)O)C(=O)N[C@@H](Cc1c[nH]c2ccccc12)C(N)=O	0.82	4.2	0.034	Ki (KiSS-1 receptor [5]): 0.087 nM
CNC(=N)NCCC[C@H](NC(=O)[C@H](CC(C)C)NC(=O)NNC(=O)[C@H](Cc1ccccc1)NC(=O)[C@@H](NC(=O)[C@H](CC(N)=O)NC(=O)[C@@H](Cc1c[nH]c2ccccc12)NC(=O)[C@@H](Cc1ccc(O)cc1)NC(=O)c1ccccc1)[C@@H](C)O)C(=O)N[C@@H](Cc1c[nH]c2ccccc12)C(N)=O	0.44	1.7	0.027	Activity (Rattus norvegicus [6]): 0 rats (n = 5)
CNC(=N)NCCC[C@H](NC(=O)[C@H](CC(C)C)NC(=O)NNC(=O)[C@H](Cc1ccccc1)NC(=O)[C@@H](NC(=O)[C@H](C)NC(=O)[C@@H](Cc1c[nH]c2ccccc12)NC(=O)[C@H](N)Cc1ccc(O)cc1)[C@@H](C)O)C(=O)N[C@@H](Cc1c[nH]c2ccccc12)C(N)=O	0.63	13	–	–
CNC(=N)NCCC[C@H](NC(=O)[C@H](CC(C)C)NC(=O)NNC(=O)[C@H](Cc1ccccc1)NC(=O)[C@@H](NC(=O)[C@H](CC(N)=O)NC(=O)[C@@H](Cc1c[nH]c2ccccc12)NC(=O)[C@H](N)Cc1ccc(O)cc1)C(C)C)C(=O)N[C@@H](Cc1c[nH]c2ccccc12)C(N)=O	0.31	2.2	0.028	Activity (Rattus norvegicus [7]): 0%
CNC(=N)NCCC[C@H](NC(=O)[C@H](CC(C)C)NC(=O)NNC(=O)[C@H](Cc1ccccc1)NC(=O)[C@H](CO)NC(=O)[C@H](C)NC(=O)[C@@H](Cc1c[nH]c2ccccc12)NC(=O)[C@H](N)Cc1ccc(O)cc1)C(=O)N[C@@H](Cc1c[nH]c2ccccc12)C(N)=O	0.49	6.8	–	–
CNC(=N)NCCC[C@H](NC(=O)[C@H](CC(C)C)NC(=O)NNC(=O)[C@H](Cc1ccccc1)NC(=O)[C@@H](NC(=O)[C@H](CC(N)=O)NC(=O)[C@@H](Cc1ccncc1)NC(=O)[C@H](N)Cc1ccc(O)cc1)C(C)(C)C)C(=O)N[C@@H](Cc1c[nH]c2ccccc12)C(N)=O	1.5	22	–	–
CNC(=N)NCCC[C@H](NC(=O)[C@H](CC(C)C)NC(=O)NNC(=O)[C@H](Cc1ccccc1)NC(=O)[C@H](CO)NC(=O)[C@@H](NC(=O)[C@@H](Cc1ccncc1)NC(=O)[C@H](N)Cc1ccc(O)cc1)[C@@H](C)O)C(=O)N[C@@H](Cc1c[nH]c2ccccc12)C(N)=O	1.3	32	–	–
CNC(=N)NCCC[C@H](NC(=O)[C@H](CC(C)C)NC(=O)NNC(=O)[C@H](Cc1ccccc1)NC(=O)[C@@H]1CCCN1C(=O)[C@H](CC(N)=O)NC(=O)[C@@H](Cc1ccncc1)NC(=O)[C@H](N)Cc1ccc(O)cc1)C(=O)N[C@@H](Cc1c[nH]c2ccccc12)C(N)=O	1.2	13	0.096	Activity (Rattus norvegicus [7]): 20%
CNC(=N)NCCC[C@H](NC(=O)[C@H](CC(C)C)NC(=O)NNC(=O)[C@H](Cc1ccccc1)NC(=O)[C@@H]1CC(O)CN1C(=O)[C@H](CC(N)=O)NC(=O)[C@@H](Cc1ccncc1)NC(=O)[C@H](N)Cc1ccc(O)cc1)C(=O)N[C@@H](Cc1c[nH]c2ccccc12)C(N)=O (stereo partly drawn)	2.8	95	–	–
CNC(=N)NCCC[C@H](NC(=O)[C@H](CC(C)C)NC(=O)NNC(=O)[C@H](Cc1ccccc1)NC(=O)[C@H](CO)NC(=O)[C@H](C)NC(=O)[C@@H](Cc1ccncc1)NC(=O)[C@H](N)Cc1ccc(O)cc1)C(=O)N[C@@H](Cc1c[nH]c2ccccc12)C(N)=O	0.7	9.3	0.2	Activity (Rattus norvegicus [3]): 0%; Ki (KiSS-1 receptor [5]): 3.6 nM
